Measurements from ChEMBL document CHEMBL4270665, “Biodegradable Amphipathic Peptide Hydrogels as Extended-Release System for Opioid Peptides” (J Med Chem, 2018).
pEC50, pKi: −log10 of the molar value. Calls of active or inactive are those of the source. The rule behind the calls is not given here. Starred links: 1 amine or outer side, 2 acyl side, 3 side chain; linkers in the order of their positions; H or OH if unused. Non-standard residues stand in square brackets, D forms with d. Residues, ends and D or L forms follow the SMILES beside them. X1 = O=C1[C@@H](N[*:1])Cc2ccccc2CN1CCC(=O)[*:2]; Dmt = Cc1cc(O)cc(C)c1C[C@H](N)C(=O)O; β3hF = N[C@H](CC(=O)O)Cc1ccccc1

Assays:
Mu-type opioid receptor [1] = biological target: T1, Mu-type opioid receptor (Homo sapiens, UniProt P35372); test: Displacement of [3H]DAMGO from human MOR expressed in CHO cell membranes after 60 mins by liquid scintillation counting
T1 sequence (P35372 whole entry): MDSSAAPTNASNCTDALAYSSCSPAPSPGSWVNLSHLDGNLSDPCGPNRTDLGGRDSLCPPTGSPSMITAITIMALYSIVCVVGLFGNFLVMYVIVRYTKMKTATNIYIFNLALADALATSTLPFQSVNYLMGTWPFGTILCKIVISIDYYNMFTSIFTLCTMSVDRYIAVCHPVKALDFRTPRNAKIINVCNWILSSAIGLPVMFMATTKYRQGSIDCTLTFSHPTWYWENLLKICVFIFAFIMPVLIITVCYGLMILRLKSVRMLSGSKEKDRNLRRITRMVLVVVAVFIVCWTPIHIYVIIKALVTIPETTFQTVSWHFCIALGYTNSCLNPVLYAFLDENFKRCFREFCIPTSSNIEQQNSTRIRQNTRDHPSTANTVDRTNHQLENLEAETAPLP

Mu-type opioid receptor [2] = biological target: T1, Mu-type opioid receptor; test: Agonist activity at human MOR expressed in CHO cell membranes after 60 mins by [35S]GTPgammaS binding assay; format: functional
In short: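 Membranes from CHO cells stably expressing human MOR; agonist-stimulated [35S]GTPγS binding. Potency given as EC50 and efficacy (full or partial agonism) measured at human MOR.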

Mus musculus [3] = test: Antinociceptive activity in CD1 mouse assessed as increase in tail-flick latency at 3.9 umol/kg, sc measured up to 3 to 4 hrs post dose; format: functional, organism-based
In short: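 Radiant heat tail-flick test on an analgesiometer after subcutaneous injection of solutions in mice. Doses were 3.0, 3.9, 4.2 or 6.8 μmol/kg, with saline as control. Response was expressed as %MPE over time and AUC was calculated. Groups were 6−8 mice, reported as mean ± SEM, with two-way ANOVA and Bonferroni post hoc test.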

Mus musculus [4] = test: Antinociceptive activity in CD1 mouse assessed as increase in tail-flick latency at 1.8 umol/kg, sc measured after 4 hrs post dose; format: functional, organism-based
Mus musculus [5] = test: Antinociceptive activity in CD1 mouse assessed as increase in tail-flick latency at 0.30 umol, sc co-formulated with H-Phe-Glu-Phe-Gln-Phe-Lys-NH2 measured up to 72 hrs post dose; format: functional, organism-based
Mu-type opioid receptor [6] = biological target: T1, Mu-type opioid receptor; test: Agonist activity at human MOR expressed in human U2OS cells co-expressing enzyme acceptor-tagged beta-arrestin2 fusion protein assessed as induction of beta-arrestin2 recruitment preincubated for 90 mins measured by PathHunter assay; format: functional, cell-based
Mus musculus [7] = test: Antinociceptive activity in sc dosed CD1 mouse assessed as increase in tail-flick latency measured up to 24 hrs post dose; format: functional, organism-based
Mus musculus [8] = test: Antinociceptive activity in CD1 mouse assessed as increase in tail-flick latency at 0.56 umol, sc co-formulated with H-Phe-Gln-Phe-Gln-Phe-Lys-NH2 measured up to 72 hrs post dose; format: functional, organism-based
In short: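 Mice received peptide (0.56 μmol/mouse) co-formulated with hydrogelator at 2% (v/w), sc in 150 μL per mouse. Controls were hydrogelator alone or saline. Radiant-heat tail-flick test read as %MPE over time, with AUC calculated. 6−8 mice per group, mean ± SEM. Two-way ANOVA with Bonferroni post hoc test.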

Mus musculus [9] = test: Antinociceptive activity in CD1 mouse assessed as increase in tail-flick latency at 5.8 umol/kg, sc measured after 8 hrs post dose; format: functional, organism-based
Mus musculus [10] = test: Antinociceptive activity in CD1 mouse assessed as increase in tail-flick latency at 5.6 umol/kg, sc measured up to 7 hrs post dose; format: functional, organism-based
[11] = Metabolic stability in C57BL/6 mouse hind limb assessed as compound remaining at 150 ul, sc measured after 72 hrs post dose by SPECT/CT analysis; format: ADME, organism-based, Hindlimb; conditions: read-out: Stability
In short: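 Hydrogel degradation was followed after subcutaneous injection in mice by determining the hydrogel volume remaining at the injection site, up to 72 h.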

[12] = Half life in human plasma at 9 uM at 37 degC by LC-MS analysis; format: ADME, cell-free
In short: (§1)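 Peptides were incubated in human plasma at 37 °C, and samples were collected at different time points. Half-life was calculated from the degradation profile. Major metabolites were identified by LC−MS analysis of the collected samples.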

Mus musculus [13] = test: Antinociceptive activity in CD1 mouse assessed as increase in tail-flick latency at 0.58 umol/kg, sc co-formulated with H-Phe-Glu-Phe-Gln-Phe-Lys-NH2 measured up to 72 hrs post dose; format: functional, organism-based
Mus musculus [14] = test: Antinociceptive activity in sc dosed CD1 mouse assessed as increase in tail-flick latency measured up to 3 hrs post dose; format: functional, organism-based
Mus musculus [15] = test: Antinociceptive activity in CD1 mouse assessed as increase in tail-flick latency at 6.8 umol/kg, sc measured up to 8 hrs post dose; format: functional, organism-based
In short: (§2)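 Peptide given as a solution, sc, with a saline control group. Radiant-heat tail-flick test read as %MPE over time, with AUC of the time curves calculated. 6−8 mice per group, mean ± SEM. Two-way ANOVA with Bonferroni post hoc test.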

Mus musculus [16] = test: Antinociceptive activity in CD1 mouse assessed as increase in tail-flick latency at 4.2 umol/kg, sc measured up to 3 to 4 hrs post dose; format: functional, organism-based; in short: as §2
[17] = Prodrug conversion in human plasma assessed as H-Dmt-DArg-Phe-Phe-Gln-OH metabolite formation at 9 uM after 30 to 45 mins by LC-MS analysis; format: ADME, cell-free
[18] = Prodrug conversion in human plasma assessed as H-Dmt-DArg-Phe-Phe-Gln-Phe-Gln-OH metabolite formation at 9 uM after 30 to 45 mins by LC-MS analysis; format: ADME, cell-free; in short: as §1
Mus musculus [19] = test: Antinociceptive activity in sc dosed CD1 mouse assessed as increase in tail-flick latency measured up to 72 hrs post dose; format: functional, organism-based
In short: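 Radiant heat tail-flick test in mice after subcutaneous injection of 150 μL per mouse. The peptide (0.56 μmol/mouse) was given coformulated with hydrogelator (2% v/w) or conjugated as a biogel (2% v/w). Hydrogelator alone and saline served as controls. Latency was followed as %MPE over time with AUC calculated. Groups were 6−8 mice, reported as mean ± SEM, with two-way ANOVA and Bonferroni post hoc test.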

[20] = Prodrug conversion in human plasma assessed as H-Dmt-DArg-Phe-OH metabolite formation at 9 uM after 30 to 45 mins by LC-MS analysis; format: ADME, cell-free; in short: as §1
Mus musculus [21] = test: Antinociceptive activity in CD1 mouse assessed as increase in tail-flick latency at 13 umol/kg, sc measured up to 96 hrs post dose relative to control; format: functional
Mus musculus [22] = test: Antinociceptive activity in CD1 mouse assessed as increase in tail-flick latency at 14 umol/kg, sc measured up to 96 hrs post dose relative to control; format: functional

Cc1cc(O)cc(C)c1C[C@H](N)C(=O)N[C@H](CCCNC(=N)N)C(=O)N[C@@H](Cc1ccccc1)C(=O)N[C@@H](Cc1ccccc1)C(=O)N[C@@H](CCC(N)=O)C(=O)N[C@@H](Cc1ccccc1)C(=O)N[C@@H](CCC(N)=O)C(=O)O
pKi (Mu-type opioid receptor [1]): 8.21 | pEC50 (Mu-type opioid receptor [2]): 7.32 | Activity (Mus musculus [3]): Active

Cc1cc(O)cc(C)c1C[C@H](N)C(=O)N[C@H](CCCNC(=N)N)C(=O)N[C@H]1Cc2ccccc2CN(CCC(N)=O)C1=O
Activity (Mus musculus [4]): Active | Activity (Mus musculus [5]): Active | Activity (Mu-type opioid receptor [6]): inactive

Cc1cc(O)cc(C)c1C[C@H](N)C(=O)N[C@H](CCCCN)C(=O)N[C@@H](Cc1ccccc1)C(=O)N[C@@H](Cc1ccccc1)C(=O)N[C@@H](CCC(N)=O)C(=O)N[C@@H](Cc1ccccc1)C(=O)N[C@@H](CCC(N)=O)C(=O)N[C@@H](Cc1ccccc1)C(=O)N[C@@H](CCCCN)C(N)=O (H-[Dmt][dK]FFQFQFK-NH2)
pKi (Mu-type opioid receptor [1]): 6.85 to 8.30 | Activity (Mus musculus [7]): Active

Cc1cc(O)cc(C)c1C[C@H](N)C(=O)N[C@H](CCCCN)C(=O)N[C@@H](Cc1ccccc1)C(=O)N[C@@H](Cc1ccccc1)C(N)=O
Activity (Mus musculus [8]): Active | Activity (Mus musculus [9]): Active | pEC50 (Mu-type opioid receptor [2]): 9.07 to 10.00 | Activity (Mu-type opioid receptor [6]): inactive

Cc1cc(O)cc(C)c1C[C@H](N)C(=O)N[C@H](CCCNC(=N)N)C(=O)N[C@@H](Cc1ccccc1)C(=O)N[C@@H](Cc1ccccc1)C(N)=O
Activity (Mus musculus [10]): Active | pKi (Mu-type opioid receptor [1]): 10.43 | Activity (Mus musculus [8]): Active | pEC50 (Mu-type opioid receptor [2]): 9.72 | Activity (Mu-type opioid receptor [6]): inactive

Cc1cc(O)cc(C)c1C[C@H](N)C(=O)N1CCC[C@H]1C(=O)N[C@@H](Cc1ccccc1)C(=O)N[C@@H](Cc1ccccc1)C(=O)N[C@@H](CCC(=O)O)C(=O)N[C@@H](Cc1ccccc1)C(=O)N[C@@H](CCC(N)=O)C(=O)N[C@@H](Cc1ccccc1)C(=O)N[C@@H](CCCCN)C(N)=O
pKi (Mu-type opioid receptor [1]): 6.85 to 8.30

H-FQFQFK-NH2
remaining at 72 h [11]: 20%

N=C(N)NCCC[C@@H](NC(=O)[C@@H](N)Cc1ccc(O)cc1)C(=O)N[C@@H](Cc1ccccc1)C(=O)N[C@@H](Cc1ccccc1)C(=O)N[C@@H](CCC(N)=O)C(=O)N[C@@H](Cc1ccccc1)C(=O)N[C@@H](CCC(N)=O)C(=O)N[C@@H](Cc1ccccc1)C(=O)N[C@@H](CCCCN)C(N)=O
half-life at 9 µM [12]: 18 min

Cc1cc(O)cc(C)c1C[C@H](N)C(=O)N[C@H](CCCNC(=N)N)C(=O)N[C@@H](Cc1ccccc1)C(=O)N[C@@H](Cc1ccccc1)C(=O)N[C@@H](CCC(N)=O)C(=O)N[C@H](CC(=O)N[C@@H](Cc1ccccc1)C(=O)N[C@@H](CCC(N)=O)C(=O)N[C@@H](Cc1ccccc1)C(=O)N[C@@H](CCCCN)C(N)=O)Cc1ccccc1 (H-[Dmt][dR]FFQ[β3hF]FQFK-NH2)
Activity (Mus musculus [13]): inactive | Activity (Mus musculus [14]): inactive | pKi (Mu-type opioid receptor [1]): 6.85 to 8.30 | half-life at 9 µM [12]: 123 min

Cc1cc(O)cc(C)c1C[C@H](N)C(=O)N[C@H](CCCNC(=N)N)C(=O)N[C@@H](Cc1ccccc1)C(=O)O
pKi (Mu-type opioid receptor [1]): 9.28 | pEC50 (Mu-type opioid receptor [2]): 8.44 | Activity (Mus musculus [15]): Active

Cc1cc(O)cc(C)c1C[C@H](N)C(=O)N[C@H](CCCNC(=N)N)C(=O)N[C@@H](Cc1ccccc1)C(=O)N[C@@H](Cc1ccccc1)C(=O)N[C@@H](CCC(N)=O)C(=O)O
Activity (Mus musculus [16]): Active | pKi (Mu-type opioid receptor [1]): 9.47 | pEC50 (Mu-type opioid receptor [2]): 9.55

Cc1cc(O)cc(C)c1C[C@H](N)C(=O)N1CCC[C@H]1C(=O)N[C@@H](Cc1ccccc1)C(=O)N[C@@H](Cc1ccccc1)C(=O)N[C@@H](CCC(N)=O)C(=O)N[C@@H](Cc1ccccc1)C(=O)N[C@@H](CCC(N)=O)C(=O)N[C@@H](Cc1ccccc1)C(=O)N[C@@H](CCCCN)C(N)=O (H-[Dmt]PFFQFQFK-NH2)
pKi (Mu-type opioid receptor [1]): 6.85 to 8.30

Cc1cc(O)cc(C)c1C[C@H](N)C(=O)N1CCC[C@H]1C(=O)N[C@@H](Cc1c[nH]c2ccccc12)C(=O)N[C@@H](Cc1ccccc1)C(=O)N[C@@H](CCC(N)=O)C(=O)N[C@@H](Cc1ccccc1)C(=O)N[C@@H](CCC(N)=O)C(=O)N[C@@H](Cc1ccccc1)C(=O)N[C@@H](CCCCN)C(N)=O (H-[Dmt]PWFQFQFK-NH2)
pKi (Mu-type opioid receptor [1]): 6.85 to 8.30

Cc1cc(O)cc(C)c1C[C@H](N)C(=O)N[C@H](CCCNC(=N)N)C(=O)N[C@@H](Cc1ccccc1)C(=O)N[C@@H](Cc1ccccc1)C(=O)N[C@@H](CCC(N)=O)C(=O)N[C@@H](Cc1ccccc1)C(=O)N[C@@H](CCC(N)=O)C(=O)N[C@@H](Cc1ccccc1)C(=O)N[C@@H](CCCCN)C(N)=O (H-[Dmt][dR]FFQFQFK-NH2)
Drug metabolism [17]: Metabolite_Detected | Drug metabolism [18]: Metabolite_Detected | half-life at 9 µM [12]: 16 min | Activity (Mus musculus [19]): Active | Drug metabolism [20]: Metabolite_Detected

Cc1cc(O)cc(C)c1C[C@H](N)C(=O)N[C@H](CCCNC(=N)N)C(=O)N[C@H]1Cc2ccccc2CN(CCC(=O)N[C@@H](Cc2ccccc2)C(=O)N[C@@H](CCC(N)=O)C(=O)N[C@@H](Cc2ccccc2)C(=O)N[C@@H](CCC(N)=O)C(=O)N[C@@H](Cc2ccccc2)C(=O)N[C@@H](CCCCN)C(N)=O)C1=O (H-[Dmt][dR][X1]FQFQFK-NH2)
pKi (Mu-type opioid receptor [1]): 6.85 to 8.30

H-FEFQFK-NH2
remaining at 72 h [11]: 20%

Cc1cc(O)cc(C)c1C[C@H](N)C(=O)N1CCC[C@H]1C(=O)N[C@@H](Cc1c[nH]c2ccccc12)C(=O)N[C@@H](Cc1ccccc1)C(N)=O
pEC50 (Mu-type opioid receptor [2]): 9.07 to 10.00 | Activity (Mu-type opioid receptor [6]): inactive | MPE (Mus musculus [21]): <80%

Cc1cc(O)cc(C)c1C[C@H](N)C(=O)N1CCC[C@H]1C(=O)N[C@@H](Cc1ccccc1)C(=O)N[C@@H](Cc1ccccc1)C(N)=O
MPE (Mus musculus [22]): <80% | pEC50 (Mu-type opioid receptor [2]): 9.07 to 10.00 | Activity (Mu-type opioid receptor [6]): inactive

Cc1cc(O)cc(C)c1C[C@H](N)C(=O)N[C@H](CCCCN)C(=O)N[C@@H](Cc1ccccc1)C(=O)N[C@@H](Cc1ccccc1)C(=O)N[C@@H](CCC(=O)O)C(=O)N[C@@H](Cc1ccccc1)C(=O)N[C@@H](CCC(N)=O)C(=O)N[C@@H](Cc1ccccc1)C(=O)N[C@@H](CCCCN)C(N)=O (H-[Dmt][dK]FFEFQFK-NH2)
pKi (Mu-type opioid receptor [1]): 6.85 to 8.30 | Activity (Mus musculus [7]): Active
